{"source": "ChEMBL document CHEMBL5150051", "about": "“Identification and Characterization of a Novel Indoleamine 2,3-Dioxygenase 1 Protein Degrader for Glioblastoma” (J Med Chem, 2022)", "key": {"[1]": {"biological_target": "T1, Protein cereblon/Indoleamine 2,3-dioxygenase 1 (Homo sapiens, UniProt P14902+Q96SW2)", "assay": "Protac activity at IDO1/CRBN in human U87 cells assessed as decrease in phosphorylated p65 in nucleus at 1 to 10 uM measured after 24 hrs by Western blot analysis", "type": "cell-based", "details": "dose 1-10 µM", "summary_of_the_method": "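Cytoplasmic and nuclear fractions prepared from U87 cells after 24 h treatment with DMSO or compound. Fractions blotted for IDO1, phospho-p65 and total p65, with HDAC2 as nuclear marker and tubulin as cytoplasmic marker.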"}, "[2]": {"biological_target": "T1, Protein cereblon/Indoleamine 2,3-dioxygenase 1", "assay": "Protac activity at IDO1/CRBN in IFNgamma-stimulated human KNS-42 cells assessed as IDO1 degradation measured after 24 hrs by Western blotting analysis", "type": "cell-based", "details": "dose 0.1-10 µM, DDE = dose-dependent effect"}, "[3]": {"biological_target": "T2, Indoleamine 2,3-dioxygenase 1 (Homo sapiens, UniProt P14902)", "assay": "Binding affinity to IDO1 (unknown origin) assessed as dissociation constant by bio-layer interferometry assay", "summary_of_the_method": "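Bio-layer interferometry measured binding to IDO1 at 30 °C in PBS with 0.5% DMSO. Kd, kon and koff were derived.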"}, "[4]": {"biological_target": "T1, Protein cereblon/Indoleamine 2,3-dioxygenase 1", "assay": "Protac activity at IDO1/CRBN in IFNgamma-stimulated human U87 cells assessed as IDO1 degradation by measuring decrease in protein level measured after 24 hrs by Western blotting analysis", "type": "cell-based", "details": "dose 0.1-10 µM, DDE = dose-dependent effect", "summary_of_the_method": "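U87 cells given human IFNγ 50 ng/mL for 24 h to induce IDO1, then PROTAC over a dose range starting at 0.01 μM and rising to 30 μM for 24 h. Western blot read-out. IDO1 band densitometry normalized to untreated samples and fitted to give DC50, the concentration giving 50% IDO1 degradation. n = 3 independent experiments, mean ± SEM.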"}, "[5]": {"biological_target": "T1, Protein cereblon/Indoleamine 2,3-dioxygenase 1", "assay": "Protac activity at IDO1/CRBN in IFNgamma-stimulated human GBM43 cells assessed as IDO1 degradation measured after 24 hrs by Western blotting analysis", "type": "cell-based, GBM43 cell", "summary_of_the_method": "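GBM43 cells stimulated with 50 ng/mL human IFNγ for 24 h, then treated across 0.01 to 30 μM for 24 h. IDO1 was quantified by western blot densitometry as percent of IFNγ-induced untreated level. DC50 came from the dose-response curve; n = 3 independent experiments, mean ± SEM.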"}, "[6]": {"biological_target": "T1, Protein cereblon/Indoleamine 2,3-dioxygenase 1", "assay": "Protac activity at CRBN/IDO1 in IFNgamma-stimulated human CD18 cells assessed as decrease in kynurenine level at 10 uM measured after 24 hrs by Ehrlich's test", "type": "cell-based", "details": "CD18 cell"}, "[7]": {"biological_target": "T2, Indoleamine 2,3-dioxygenase 1", "assay": "Binding affinity to IDO1 (unknown origin) assessed as binary complex stability by measuring half-life by bio-layer interferometry assay"}, "[8]": {"biological_target": "T1, Protein cereblon/Indoleamine 2,3-dioxygenase 1", "assay": "Protac activity at CRBN/IDO1 non-enzyme mediated NF-kappaB signal in IFNgamma-stimulated human MDA-MB-231 cells assessed as decrease in p65 phosphorylation at 0.1 to 10 uM measured after 24 hrs Western blotting assay", "type": "cell-based", "details": "dose 0.1-10 µM", "summary_of_the_method": "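IFNγ-stimulated cells were induced for 24 h, then treated at several concentrations for 24 h. Lysates were western blotted for IDO1, phospho-p65, total p65 and GAPDH.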"}, "[9]": {"biological_target": "T1, Protein cereblon/Indoleamine 2,3-dioxygenase 1", "assay": "Protac activity at CRBN/IDO1 in IFNgamma-stimulated human GBM43 cells assessed as decrease in kynurenine level measured after 24 hrs by Ehrlich's test", "type": "cell-based", "details": "GBM43 cell, DDE = dose-dependent effect", "summary_of_the_method": "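U87 or GBM43 cells given compound together with 50 ng/mL IFNγ for 24 h. Supernatant kynurenine was measured with Ehrlich's reagent. Cells cultured without IFNγ served as control.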"}, "[10]": {"biological_target": "T1, Protein cereblon/Indoleamine 2,3-dioxygenase 1", "assay": "Protac activity at IDO1/CRBN in IFNgamma-stimulated human OVCAR-5 cells assessed as IDO1 degradation by measuring decrease in intracellular protein level measured after 24 hrs by Western blotting analysis", "type": "cell-based", "details": "dose 1-10 µM, DDE = dose-dependent effect"}, "[11]": {"biological_target": "T1, Protein cereblon/Indoleamine 2,3-dioxygenase 1", "assay": "Protac activity at CRBN/IDO1-HA expressed in human U87 cells assessed as IDO1 degradation in intracellular nuclear compartment measured at 1 to 10 uM after 24 hrs by Western blotting analysis", "type": "subcellular", "details": "Nucleus, dose 1-10 µM"}, "[12]": {"biological_target": "T1, Protein cereblon/Indoleamine 2,3-dioxygenase 1", "assay": "Protac activity at IDO1/CRBN in human U87 cells assessed as IDO1 degradation at 10 uM measured after compound washout by Western blotting analysis relative to control", "type": "cell-based", "summary_of_the_method": "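U87 cells exposed to PROTAC for 24 h, after which compound was fully withdrawn from the medium and culture continued without it for up to 48 h. IDO1 levels then assessed by western blot.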"}, "[13]": {"assay": "Drug uptake in C57BL/6 mouse brain at 25 mg/kg, ip measured after 6 hrs by equilibrium dialysis", "type": "ADME, organism-based", "details": "in vivo", "summary_of_the_method": "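C57BL/6 mice received a single 25 mg/kg ip dose. Serum and brain were sampled at 0 to 24 h and the drug was quantified by mass spectrometry (n = 3 mice/dose). Binding to mouse brain homogenate was measured by 6 h equilibrium dialysis.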"}, "[14]": {"assay": "Drug uptake in C57BL/6 mouse liver at 50 mg/kg, ip treated 5 days/week for 3 weeks by LC/MS/MS analysis", "type": "ADME, organism-based", "details": "in vivo, 504 h"}, "[15]": {"assay": "Drug uptake in C57BL/6 mouse intestine at 100 mg/kg, ip treated 5 days/week for 3 weeks by LC/MS/MS analysis", "type": "ADME, organism-based", "details": "in vivo, 504 h"}, "[16]": {"biological_target": "T1, Protein cereblon/Indoleamine 2,3-dioxygenase 1", "assay": "Protac activity at IDO1/CRBN in IFNgamma-stimulated human PBMC cells isolated form non-GBM patient assessed as IDO1 degradation by measuring decrease in intracellular protein level measured after 24 hrs by Western blotting analysis", "type": "cell-based", "details": "DDE = dose-dependent effect"}, "[17]": {"biological_target": "T1, Protein cereblon/Indoleamine 2,3-dioxygenase 1", "assay": "Protac activity at IDO1/CRBN in IFNgamma-stimulated human PC-3 cells assessed as IDO1 degradation by measuring decrease in intracellular protein level measured after 24 hrs by Western blotting analysis", "type": "cell-based", "details": "dose 1-10 µM, DDE = dose-dependent effect"}, "[18]": {"biological_target": "T1, Protein cereblon/Indoleamine 2,3-dioxygenase 1", "assay": "Protac activity at CRBN/IDO1-FLAG expressed in human U87 cells assessed as IDO1 degradation in intracellular nuclear compartment measured at 1 to 10 uM after 24 hrs by Western blotting analysis", "type": "subcellular", "details": "Nucleus, dose 1-10 µM"}, "[19]": {"biological_target": "T1, Protein cereblon/Indoleamine 2,3-dioxygenase 1", "assay": "Protac activity at IDO1/CRBN in IFNgamma-stimulated human U87 cells assessed as IDO1 degradation at 10 uM measured after 24 hrs by Western blotting analysis relative to control", "type": "cell-based", "summary_of_the_method": "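U87 GBM cells primed with human IFNγ 50 ng/mL for 24 h, then exposed to PROTAC at 10 μM for 24 h. Lysates run on western blot; IDO1 bands quantified by densitometry and expressed as percent of normalized IDO1 protein level.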"}, "[20]": {"biological_target": "T1, Protein cereblon/Indoleamine 2,3-dioxygenase 1", "assay": "Protac activity at CRBN/IDO1 in 50 ng/mL IFNgamma-stimulated human U87 cells assessed as IDO1 degradation by measuring decrease in protein level measured at 0.1 to 10 uM after 24 hrs by Western blotting analysis", "details": "dose 0.1-10 µM"}, "[21]": {"biological_target": "T1, Protein cereblon/Indoleamine 2,3-dioxygenase 1", "assay": "Protac activity at CRBN/IDO1 in IFNgamma-stimulated human OVCAR-5 cells assessed as decrease in kynurenine level at 10 uM measured after 24 hrs by Ehrlich's test", "type": "cell-based"}, "[22]": {"assay": "Drug uptake in C57BL/6 mouse brain at 10 to 100 mg/kg, ip treated 5 days/week for 3 weeks by LC/MS/MS analysis", "type": "ADME, organism-based", "details": "in vivo, 504 h, dose 10-100 mg/kg", "summary_of_the_method": "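Male C57BL/6 mice dosed ip at 10, 25, 50 or 100 mg/kg, 5 days/week for 3 weeks, alongside vehicle. After 3 weeks, serum and brain homogenate were analysed by mass spectrometry for drug level; mean ± SEM, n = 3 mice/dose.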"}}, "note": "The source made the active and inactive calls. No cut-off for these calls is given here."}
{"smiles": "C[C@@H](C(=O)Nc1ccc(OC2CCN(C(=O)CCOCCOCCNc3cccc4c3C(=O)N(C3CCC(=O)NC3=O)C4=O)CC2)cc1)[C@H]1CC[C@@H](c2ccnc3ccc(F)cc32)CC1", "note": "(stereo partly drawn)", "values": [{"measurement": "Activity", "setting": "[1]", "value": "Active"}, {"measurement": "Activity", "setting": "[2]", "value": "Dde"}, {"measurement": "Kd", "setting": "[3]", "value": 0.64, "unit": "µM"}, {"measurement": "Activity", "setting": "[4]", "value": "Dde"}, {"measurement": "EC50", "setting": "[5]", "value": 0.544, "unit": "µM"}, {"measurement": "Activity", "setting": "[5]; GBM43 cell, dose 1-10 µM, DDE = dose-dependent effect", "value": "Dde"}, {"measurement": "inhibition", "setting": "[6]", "value": "Active"}, {"measurement": "T1/2", "setting": "[7]", "value": 16, "unit": "s"}, {"measurement": "inhibition", "setting": "[8]", "value": "Active"}, {"measurement": "inhibition", "setting": "[9]", "value": "Dde"}, {"measurement": "Activity", "setting": "[10]", "value": "Dde"}, {"measurement": "Activity", "setting": "[11]", "value": "Active"}, {"measurement": "Activity", "setting": "[12]", "value": "Active"}, {"measurement": "Drug uptake", "setting": "[13]", "value": 99.8, "unit": "%"}, {"measurement": "Drug uptake", "setting": "[14]", "value": "Active"}, {"measurement": "Drug uptake", "setting": "[15]", "value": "Active"}, {"measurement": "Activity", "setting": "[16]", "value": "Dde"}, {"measurement": "Activity", "setting": "[17]", "value": "Dde"}, {"measurement": "Activity", "setting": "[18]", "value": "Active"}, {"measurement": "Activity", "setting": "[19]", "value": 94, "unit": "%"}, {"measurement": "Activity", "setting": "[20]", "value": "Active"}, {"measurement": "inhibition", "setting": "[21]", "value": "Active"}, {"measurement": "Drug uptake", "setting": "[22]", "value": "Active"}]}
